Experimental data from article PMC6128401 (Molecular pharmaceutics, 2017).

What was measured:
[1] = biological target: T1, A431-CCK2R cell line expressing the human CCK2R (Homo sapiens, UniProt P32239); assay: Cell uptake; assay type: cell-based; conditions: A431-CCK2R cells, 2 h incubation, 0.4 nM
T1 sequence (P32239 1-447): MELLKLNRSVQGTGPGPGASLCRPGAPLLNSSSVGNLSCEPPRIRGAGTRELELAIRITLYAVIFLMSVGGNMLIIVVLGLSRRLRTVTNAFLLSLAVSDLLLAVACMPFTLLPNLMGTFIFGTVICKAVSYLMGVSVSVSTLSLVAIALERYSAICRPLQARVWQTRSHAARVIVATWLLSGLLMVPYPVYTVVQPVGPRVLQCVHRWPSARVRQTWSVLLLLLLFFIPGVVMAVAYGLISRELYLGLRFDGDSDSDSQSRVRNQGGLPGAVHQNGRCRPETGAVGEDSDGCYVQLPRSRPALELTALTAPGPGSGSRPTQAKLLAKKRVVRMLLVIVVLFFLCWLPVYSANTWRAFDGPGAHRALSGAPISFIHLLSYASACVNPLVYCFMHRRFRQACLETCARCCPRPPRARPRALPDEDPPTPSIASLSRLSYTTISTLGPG
Summary of the method: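 A431-CCK2R and A431-mock cells were cultured in DMEM with 10% FBS, penicillin/streptomycin/L-glutamine at 37°C, 5% CO₂. They were seeded at 1.0×10⁶ cells/well and grown 48 h to confluency. Peptides were labelled with ¹⁷⁷LuCl₃ (~50 GBq/µmol) in ascorbate buffer pH 5 with gentisic acid and L-Met, 80°C. Triplicate wells received ~100,000 cpm (0.4 nM) for 2 h. The internalized fraction was gamma-counted as % of total added.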

[2] = Chemical stability in phosphate buffered saline; assay type: physicochemical; conditions: PBS at RT, up to/after 4 h incubation
Summary of the method: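 ¹⁷⁷Lu-labelled peptide (120 pmol/mL) was kept in phosphate buffered saline at room temperature. Aliquots were taken at intervals up to […] and analysed by HPLC for percentage intact radiopeptide relative to post-labelling radiochemical purity.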

[3] = Stability against enzymatic degradation in human serum; assay type: in vitro ADME
Summary of the method: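 The ¹⁷⁷Lu-labelled peptide was incubated in human serum at 37°C and sampled at time points up to 24 h. Proteins were precipitated with acetonitrile (1:1.5) and centrifuged; supernatant was diluted 1:1 with water before HPLC for intact radiopeptide. Half-life came from first-order exponential decay fitting.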

[4] = assay type: physicochemical
Summary of the method: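 Labelling used ~2 GBq ¹⁷⁷LuCl₃ in 1 mL dilute HCl, heated at 80°C for 15-25 min. Kits were stored up to 6 months; labelled product was held up to 48 h at room temperature or −20°C. Radiochemical purity was measured by RP-HPLC.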

A431-CCK2R xenografts [5] = assay: Biodistribution: uptake in receptor-positive tumour xenograft; assay type: in vivo, BALB/c nude mice; conditions: 30 min p.i.
Summary of the method: (§1)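 Female and male BALB/c nude mice, 5-6 weeks old, carried A431-CCK2R and A431-mock xenografts in opposite flanks (2×10⁶ cells each). Tumours grew for ~14 days to ~0.2 g. Kit-prepared ¹⁷⁷Lu-peptide, 1 MBq (20 pmol; 50 GBq/µmol), was injected into the tail vein. Groups of five were killed at 30 min, 4 h, 1 d, 2 d, 3 d and 7 d; dissected tissues were gamma-counted and expressed as % IA/g.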

[6] = Biodistribution: uptake in normal organs and tissues; assay type: in vivo, BALB/c nude mice; conditions: 30 min p.i.
Summary of the method: as §1

A431-CCK2R xenografts [7] = assay: Experimental radionuclide therapy, receptor-positive tumour growth; assay type: in vivo, BALB/c nude mice; conditions: for mean SGR A431-CCK2R: single i.v. treatment; for TVDT increase by a factor in comparison to the control group: A431-CCK2R tumours
A431-mock xenografts = assay: Experimental radionuclide therapy, receptor-negative tumour growth; assay type: in vivo, BALB/c nude mice; conditions: for mean SGR A431-mock: single i.v. treatment
[8] = Medullary toxicity: white blood cell and platelet counts; assay type: in vivo, BALB/c nude mice
Summary of the method: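 Double-xenografted nude mice were dosed as in the therapy study (saline, 15 or 30 MBq i.v.), n=5. Weekly, 0.1 mL venous blood was drawn from the superficial temporal vein by lancet, up to eight samples per animal. White blood cells and platelets were counted on an automatic haematology analyser. Counts were expressed relative to basal values (week −2 = inoculation; week 0 = treatment).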

[9] = Renal toxicity: creatinine and urea in serum; assay type: in vivo, BALB/c nude mice
Summary of the method: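 The same treated double-xenografted nude mice (saline, 15 or 30 MBq i.v.; n=5) gave weekly venous blood samples. Serum creatinine and urea were measured with specific kits on a semiautomatic biochemical analyser. Values were compared between treated and control groups over weeks from cell inoculation (week −2) onward.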

[10] = 15 MBq, one week after treatment
[11] = 15 MBq group, week 0 (week of treatment)
[12] = 15 MBq group, week -2 (cell inoculation)
[13] = 30 MBq group, week 0 (week of treatment)
[14] = 30 MBq group, week -2 (cell inoculation)

CCCC[C@H](NC(=O)[C@H](Cc1c[nH]c2ccccc12)NC(=O)[C@H]1CCCCNC(=O)[C@H](NC(=O)CN2CCN(CC(=O)O)CCN(CC(=O)O)CCN(CC(=O)O)CC2)CCC(=O)N[C@@H](C)C(=O)N[C@@H](Cc2ccc(O)cc2)C(=O)N1)C(=O)N[C@@H](CC(=O)O)C(=O)N[C@@H](Cc1ccccc1)C(N)=O [^177Lu-DOTA-cyclo-MG2, metal not drawn]
internalized radioligand fraction (% of total) [1]: 16.1±1.9% | RCP during incubation in PBS [2]: above 98% | half-life [3]: 17.8 h | mean RCP for the different time points after storage of the kits ([4]; kit storage up to 6 months, n=4): 97.8±1.3% | RCP after preparation ([4]; kit-prepared, directly after preparation): 97.8±1.3% | RCP at 24 h after preparation ([4]; stored at RT): 96.3±1.4% | maximal tumour uptake (A431-CCK2R xenografts [5]): 5.99 % IA/g | kidney uptake, maximal value [6]: 2.64 % IA/g | mean SGR A431-CCK2R (A431-CCK2R xenografts [7]; 15 MBq group (0.6 nmol)): 0.048±0.011 | mean SGR A431-CCK2R (A431-CCK2R xenografts [7]; 30 MBq group (1.2 nmol)): 0.033±0.002 | TVDT increase by a factor in comparison to the control group (A431-CCK2R xenografts [7]; high activity group (30 MBq)): 2.5 | TVDT increase by a factor in comparison to the control group (A431-CCK2R xenografts [7]; low activity group (15 MBq)): 1.7 | mean SGR A431-mock (A431-mock xenografts; 15 MBq group (0.6 nmol)): 0.068±0.005 | mean SGR A431-mock (A431-mock xenografts; 30 MBq group (1.2 nmol)): 0.042±0.004 | TVDT increase by a factor in comparison to the control group (A431-mock xenografts; A431-mock tumours, high activity group (30 MBq)): 1.8 | reduction in PLT counts compared to the basal value [8, 10]: 51.2-52.8% | reduction in WBC counts compared to the basal value [8, 10]: 37.8-40.8% | PLT value ([8]; 15 MBq, week 1 after treatment, reference 558-1,454): 531±45 ×10^9/L | decline of PLT value compared to the basal value ([8]; 30 MBq, after treatment): 44.8-58.0% | reduction of WBC value compared to the basal value ([8]; 30 MBq, week 1 after treatment): 67.2-70.9% | WBC value below the lower reference limit ([8]; 30 MBq, week 1 and 2 after treatment, reference 3.11-13.04): 2.17-2.94 ×10^9/L | PLT value below the reference values ([8]; 30 MBq, week 2 and 3 after treatment): 524-549 ×10^9/L | Creatinine (reference value 0.1-0.5) [9, 11]: 0.3 ± 0.1 mg/dL | Urea (reference value 17-38) [9, 11]: 25 ± 7 mmol/L | Creatinine (reference value 0.1-0.5) ([9]; 15 MBq group, week 1): 0.2 ± 0.1 mg/dL | Urea (reference value 17-38) ([9]; 15 MBq group, week 1): 27 ± 6 mmol/L | Creatinine (reference value 0.1-0.5) ([9]; 15 MBq group, week 2): 0.3 ± 0.2 mg/dL | Urea (reference value 17-38) ([9]; 15 MBq group, week 2): 34 ± 3 mmol/L | Creatinine (reference value 0.1-0.5) ([9]; 15 MBq group, week 3): 0.2 ± 0.1 mg/dL | Urea (reference value 17-38) ([9]; 15 MBq group, week 3): 34 ± 5 mmol/L | Creatinine (reference value 0.1-0.5) ([9]; 15 MBq group, week 4): 0.5 ± 0.2 mg/dL | Creatinine (reference value 0.1-0.5) ([9]; 15 MBq group, week 5): 0.7 mg/dL | Creatinine (reference value 0.1-0.5) ([9]; 15 MBq group, week -1): 0.2 ± 0.1 mg/dL | Urea (reference value 17-38) ([9]; 15 MBq group, week -1): 32 ± 2 mmol/L | Creatinine (reference value 0.1-0.5) [9, 12]: 0.1 ± 0.02 mg/dL | Urea (reference value 17-38) [9, 12]: 30 ± 4 mmol/L | urea above the upper limit of the reference value ([9]; 15 MBq, beginning from week 4 after treatment): 40 to 44 mmol/L | Creatinine (reference value 0.1-0.5) [9, 13]: 0.2 ± 0.1 mg/dL | Urea (reference value 17-38) [9, 13]: 27 ± 2 mmol/L | Creatinine (reference value 0.1-0.5) ([9]; 30 MBq group, week 1): 0.2 ± 0.1 mg/dL | Urea (reference value 17-38) ([9]; 30 MBq group, week 1): 37 ± 3 mmol/L | Creatinine (reference value 0.1-0.5) ([9]; 30 MBq group, week 2): 0.3 ± 0.2 mg/dL | Creatinine (reference value 0.1-0.5) ([9]; 30 MBq group, week -1): 0.3 ± 0.2 mg/dL | Urea (reference value 17-38) ([9]; 30 MBq group, week -1): 29 ± 4 mmol/L | Creatinine (reference value 0.1-0.5) [9, 14]: 0.2 ± 0.1 mg/dL | Urea (reference value 17-38) [9, 14]: 26 ± 3 mmol/L | urea levels above the reference limit ([9]; 30 MBq, beginning from week 2 after treatment): 39 to 63 mmol/L | creatinine levels above the reference limit ([9]; 30 MBq, beginning from week 3 after treatment): 0.6 to 0.8 mg/dL
